CHO parental Ca: counter-screen for OX1R antagonists: effect in parental CHO cells. inhibition, % at 5.6 µM. parental CHO-K1, ATP-induced calcium, Fluo-8 fluorescence. 330,000 tested, 0.63% active;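 active = inhibition above that plate's mean sample inhibition plus 3 SD, cut at about 26% in these data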
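Material: Parental CHO cells | Reagent: ATP | Compound dosing: Single nominal dose of 5.6 µM per compound | Detection: Intracellular calcium via Fluo-8 no-wash fluorescent dye | Read-out: % inhibition of ATP-induced calcium mobilization | Benchmarks: Low control ATP plus DMSO, high control DMSO only | Replicates: Singlicate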
OX1R antag-1: antagonists of human orexin 1 receptor (OX1R); inhibition, % at 6.6 µM; OX1R-expressing cells, FRET antagonist read-out; 330,000 tested, 1.8% active; in the data active = inhibition mostly above about 38%, no sharp cut-off; inactive = mostly below about 40%
GPR7 antag: antagonists of human GPR7 (neuropeptides B/W receptor 1). P48145. GPR7-expressing cells, fluorescence antagonist assay. inhibition, % at 4.4 µM. 290,000 tested, 1.1% active; in the data active = inhibition above about 16%, passing the limit was not always enough;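 also: cells stimulated with the agonist NPW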
Target sequence (P48145 whole entry, looked up): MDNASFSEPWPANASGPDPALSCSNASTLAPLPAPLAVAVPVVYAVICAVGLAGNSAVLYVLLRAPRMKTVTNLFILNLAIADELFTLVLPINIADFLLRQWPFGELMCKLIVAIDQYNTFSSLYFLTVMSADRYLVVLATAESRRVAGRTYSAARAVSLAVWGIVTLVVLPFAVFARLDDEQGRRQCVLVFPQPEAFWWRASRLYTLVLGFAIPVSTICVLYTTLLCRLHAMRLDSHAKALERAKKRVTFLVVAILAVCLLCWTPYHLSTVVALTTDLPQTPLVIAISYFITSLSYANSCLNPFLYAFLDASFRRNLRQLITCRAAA
OX1R antag-2: antagonists of human orexin 1 receptor | CHO/OX1R cells, Fluo-8 calcium fluorescence, orexin A | inhibition, % at 5 µM | 330,000 tested, 0.43% active | AID 434989;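 active = inhibition above its plate's threshold, mean inhibition of all tested compounds on the plate plus 3 SD, cut at about 37% in these data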
MPTP block: blocks calcium-induced mitochondrial swelling; isolated mouse mitochondria, Ca2+ swelling absorbance, 30 min; 360,000 tested, 1.4% active; inhibition, % at 10 µM;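 active = inhibition of 50% or more, scaled per plate between neutral and stimulator controls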
A number is an active result; i = inactive; nt = not tested or not shown. Only some compounds are listed: those with a hit (about 3.8% of all), similar ones and a draw of the others.

SMILES	CHO parental Ca	OX1R antag-1	GPR7 antag	OX1R antag-2	MPTP block
CSCCC(NC(=O)c1ccc(C(C)(C)C)cc1)C(=O)O (stereo not given)	i	i	i	i	i
CCOC(=O)C1(CCOC)CCN(C(C)CCc2ccc(OC)cc2)CC1 (stereo not given)	i	i	i	i	i
Cc1cccc(OCc2nnc(SCC(=O)c3c(N)n(C4CC4)c(=O)[nH]c3=O)o2)c1	nt	nt	nt	nt	i
NS(=O)(=O)c1ccc(N/N=C/c2ccccn2)c([N+](=O)[O-])c1	i	46	i	i	i
CCN1CCN(CCCNC(=O)CCc2nc(-c3ccc(OC)cc3)no2)CC1	i	i	i	i	i
COc1ccc(S(=O)(=O)n2nc(-c3ccc(Cl)cc3)cc2N)cc1OC	i	i	18	i	i
CCCc1nnc(NC(=O)Cn2c(=O)oc3ccccc32)s1	i	i	i	i	i
Cc1c(-n2c(SCC(N)=O)nc3ccccc3c2=O)c(=O)n(-c2ccccc2)n1C	i	i	i	i	i
CC(C)C(=O)N1CCCC1(C)C(=O)Nc1ccc(F)cc1 (stereo not given)	nt	nt	nt	nt	i
O=S(=O)(c1cccc2nsnc12)N1CCN(c2ccc(F)cc2)CC1	i	i	i	i	i
NC(=O)N=Nc1c2[nH]c3ccccc3nc-2c2ccccc12	i	71	i	i	i
N#Cc1cccc(NC(=O)CSc2ccc3c4c(cccc24)C(=O)c2ccccc2-3)c1	59	i	i	75	i
C=CCn1c(-c2cccs2)nc2nc3ccccc3nc21	i	72	i	i	i
CC(=O)Nc1cccc(NC(=O)CSc2nnc3ccc(-c4cccnc4)nn23)c1	i	75	nt	i	i
Cc1sc2ncn(CC(=O)N3CCN(c4ccccn4)CC3)c(=O)c2c1S(=O)(=O)N1CCCCC1	i	i	i	i	i
CCOC(=O)c1c(C)[nH]c(C)c1S(=O)(=O)NCc1ccccc1OCC	i	62	i	i	i
CC(NC(=O)COC(=O)c1c[nH]c2ccccc12)c1ccccc1 (stereo not given)	i	43	nt	i	i
O=C(N/N=C/c1ccc(Sc2nc3ccccc3[nH]2)o1)c1ccncc1	i	i	i	i	i
COc1ccc(-c2ccc3nnc(SCC(=O)N4CCCC4)n3n2)cc1	i	55	nt	i	i
N#Cc1c(NC(=O)c2ccccc2)sc2c1CCCCC2	i	i	i	i	i
Nc1nc(Sc2ccc([N+](=O)[O-])cc2[N+](=O)[O-])n[nH]1	i	41.7	i	i	i
COc1ccc(-c2csc(C(C)(O)c3cccnc3)n2)cn1 (stereo not given)	nt	nt	nt	nt	i
CCC1(C2C=COC=C2)NC(=O)NC1=O (stereo not given)	nt	nt	nt	nt	i
CC(C)(C)c1ccc(CN(Cc2ccco2)Cc2nnnn2C2CCCC2)cc1	48.2	i	i	i	i
C#CCN1C(=O)S/C(=C/C=C/c2ccc(N(C)C)cc2)C1=O	72	i	i	79	i
SMILES	CHO parental Ca	OX1R antag-1	GPR7 antag	OX1R antag-2	MPTP block
NC(=O)c1ccc(NC(=O)Cc2ccc(S(=O)(=O)N3CCCCC3)cc2)cc1	i	i	nt	i	i
CC(=O)c1ccccc1Oc1nc(CN2CCOCC2)nc2scc(-c3cccs3)c12	i	44	i	i	i
COc1ccc(CCN(Cc2ccccn2)C(=S)Nc2ccccc2F)cc1OC	i	i	i	i	i
Cc1cccc(NC(=O)C(C)SCc2nc3sc4c(c3c(=O)[nH]2)CCCC4)n1 (stereo not given)	i	i	nt	i	i
C=C1CCN(c2ccc(C(=O)O)cc2[N+](=O)[O-])CC1	i	70	nt	i	nt
COc1ccc(C(=O)NCC(=O)OCC(=O)c2c(C)[nH]c3ccccc23)cc1OC	i	i	nt	i	i
S=C(NCCc1ccccc1)Nc1ccccc1N1CCOCC1	i	i	i	i	i
CN(Cc1ccc(Cl)cc1)C(=O)c1ccc(S(=O)(=O)NCc2ccco2)cc1	i	34	nt	i	i
COc1cc(-c2ccc(N3C(c4ccsc4)=Cc4ccccc4C3CC(C)=O)cc2)cc(OC)c1OC (stereo not given)	nt	nt	nt	nt	i
CCn1c(SCc2nc(-c3ccc(OC)c(OC)c3)no2)nnc1-c1cccs1	i	45	i	i	i
Cc1ccccc1Nc1nc(N)nc(CSc2nc3ccccc3s2)n1	i	67	i	i	i
Cc1c(-c2ccc(O)cc2)nc2nc(-c3ccccc3)c(-c3ccccc3)nn12	90	i	i	99	nt
Cc1cc(CN2CCCC(CO)(Cc3cccc(Cl)c3)C2)n[nH]1 (stereo not given)	i	i	i	i	i
COc1ccc(CCN(Cc2ccccn2)C(=S)Nc2ccccc2Cl)cc1OC	i	41	i	i	i
CCCCN(C(=O)Cn1nnc2ccccc21)C(C(=O)NCCOC)c1ccccc1 (stereo not given)	i	i	19	i	i
COc1nc(Cl)cn(-c2ccc(C)cc2)c1=O	i	i	i	i	i
O=C(/C=C/c1ccc(Br)cc1)c1ccc(NC2=NCCCS2)cc1	i	i	52	i	i
CCN(CCNCC(O)COc1ccccc1C(C)C)c1cccc(C)c1 (stereo not given)	31	i	i	i	i
COc1ccccc1-c1cccc([C@@H]2C[C@H]3[C@H](CON3C)CN2S(=O)(=O)c2ccccc2C)c1	nt	nt	nt	nt	i
COc1ccc(N2CCN(C(=O)c3cccc(NS(=O)(=O)c4cccc(F)c4)c3)CC2)cc1	nt	nt	i	nt	i
O=C(CC1C(=O)NCCN1CC1CCCCC1)NCc1cccc(F)c1F (stereo not given)	i	i	i	i	i
CCCSc1nnc(NC(=O)CCc2ccccc2)s1	i	i	i	i	i
CC(C)N(C(=O)C[n+]1ccsc1N)c1ccccc1	i	i	i	i	i
COC(=O)c1sccc1Oc1c(Cl)cccc1[N+](=O)[O-]	i	i	i	i	i
NS(=O)(=O)c1ccc(CCNC(=O)CCCCCn2c(=S)[nH]c3ccc(Br)cc3c2=O)cc1	i	i	17	i	i
SMILES	CHO parental Ca	OX1R antag-1	GPR7 antag	OX1R antag-2	MPTP block
CC1CS(=O)(=O)CCN1N=Cc1ccc([N+](=O)[O-])o1 (stereo not given)	i	53	nt	i	i
COc1ccc(COc2cccnc2N)cc1	i	i	20	i	i
Cc1sc2nc3ccc(N4CCCCC4)nn3c(=O)c2c1C	i	76	i	i	i
COc1ccc(-n2cc(C(=O)c3cc(Cl)ccc3O)cc(C#N)c2=O)cc1	i	i	i	i	i
Cc1ccc(C(c2c(NC(=O)c3ccco3)sc(C)c2C)N2CCOCC2)cc1 (stereo not given)	nt	nt	nt	nt	i
Cc1cc(Cl)ccc1NC(=S)NCc1ccccc1	i	i	i	i	i
CCc1nnc(N/N=C/c2ccc(-c3ccc([N+](=O)[O-])cc3)o2)n1N	i	i	i	i	i
O=C(O)c1ccccc1C(=O)Nc1cccc([N+](=O)[O-])c1	i	i	i	i	i
Cc1cc2nsnc2c(S(=O)(=O)N2CCN(C)CC2)c1C	i	42	i	i	i
CC(=O)Nc1cccc(C(=O)/C=C/c2ccc(/C=C/C(=O)c3cccc(NC(C)=O)c3)cc2)c1	i	i	i	i	nt
